Experimental data published in paper PMC11170630 (ACS Omega, 2024).

What was measured:
HCT-116 cell line = settings: read-out: IC50 cytotoxicity HCT-116 cell line; cited from earlier work
normal colonocyte = assay: MTT cytotoxicity on normal colonic epithelial cells; assay type: cell-based, rat; settings: concentration at 100% cell viability (safe dose), 72 h, mean ± SEM
Method in brief: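 Normal colonic epithelial cells were isolated by the Follmann & Birkner method, with modifications. Cytotoxicity of test compounds on these colonocytes was measured by MTT assay to define safe concentrations. Data are mean ± SEM of three measurements. Differences were tested by one-way ANOVA with Tukey's test, with significance at p < 0.05.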

HCT-116 cells = assay: MTT anticancer assay on colorectal cancer cell line HCT-116; assay type: cell-based, human; settings: for SI (selectivity index): HCT-116 cells over normal colonocytes; for IC50: Homo sapiens, HCT-116, 72 h, read-out: IC50 HCT-116, MTT, 72 h, mean ± SEM
Method in brief: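 MTT viability assay on human colorectal carcinoma HCT-116 cells exposed to test compounds. Data are mean ± SEM of three measurements. Differences between treatments were tested by one-way ANOVA with Tukey's test, with significance at p < 0.05.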

| IC50 (HCT-116 cells) [nM] | Structure (SMILES) | IC50 (HCT-116 cell line) [nM] | EC100 normal colonocyte (normal colonocyte) [µM] | SI (selectivity index) (HCT-116 cells) | fold lower anticancer activity than compound 20 (HCT-116 cells; HCT-116 IC50, compared to 20) [fold] |
| --- | --- | --- | --- | --- | --- |
|  | CNC(=O)c1cc(Oc2ccc(NC(=O)Nc3ccc(Cl)c(C(F)(F)F)c3)cc2)ccn1 [sorafenib] | 9400 |  |  |  |
| 218 | CC(=O)c1ccc(-n2cc(Cn3c(=O)c(Cc4ccccc4)nc4ccccc43)nn2)cc1 [Compound 18] |  | 0.212 ± 0.010 | 10.633 |  |
| 761 ± 50 | COc1cccc2c1C(=O)c1c(O)c3c(c(O)c1C2=O)C[C@@](O)(C(=O)CO)C[C@@H]3O[C@H]1C[C@H](N)[C@H](O)[C@H](C)O1 [DOX, doxorubicin, reference compound] | 9630 | 0.074 ± 0.008 | 0.357 |  |
| 135 ± 9 | O=c1c(Cc2ccccc2)nc2ccccc2n1Cc1cn(-c2ccc(I)cc2)nn1 [Compound 15] |  | 0.103 ± 0.008 | 3.244 |  |
| 331 ± 4 | CC(=O)NS(=O)(=O)c1ccc(-n2cc(Cn3c(=O)c(Cc4ccccc4)nc4ccccc43)nn2)cc1 [Compound 19] |  | 0.150 ± 0.015 | 1.211 | 4.6 |
| 114 ± 1 | O=C(O)CNC(=O)c1ccc(-n2cc(Cn3c(=O)c(Cc4ccccc4)nc4ccccc43)nn2)cc1 [Compound 17] |  | 0.169 ± 0.036 | 3.263 |  |
| 222 | O=c1c(Cc2ccccc2)nc2ccccc2n1Cc1cn(-c2ccc(O)cc2)nn1 [Compound 16] |  | 0.556 ± 0.031 | 5.000 |  |
